Active and inactive are the calls of the source. The rule behind the calls is not given here.

One data set deals with CD4+ve Th. The data set is described as follows: Induction of cell proliferation of human CD4+ve Th cells at 50 uM measured after 96 hrs in presence of alprazolam by flow cytometry analysis relative to control. It is filed as functional. The gist of the method: (§1)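 Human PBMC from leukocyte cones were CFSE-stained (5 μM) and held at high density overnight. They were then stimulated with soluble anti-CD3 OKT3 (100 pg/mL) plus alprazolam 33 μM, with test compound at 50 μM, for 96 h. CD4+/CD8+ proliferation was measured by CFSE dilution on flow cytometry, at least six independent experiments.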

Data set [1] can be described thus: Receptor occupancy at human GABA receptor.
The nature of data set [2]: Apparent permeability of compound across apical to basolateral side in MDCK cells. It is filed as ADME, cell-based, Canis lupus familiaris. To be noted: dog. A digest of the protocol: (§2)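 MDR1-transfected MDCK monolayers, 0.5 μM test compound added apically or basally. Bidirectional apparent permeability measured in triplicate. Efflux ratio is B→A permeability divided by A→B permeability.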

A short description of data set [3]: Apparent permeability of compound across basolateral to apical side in MDCK cells. Format: ADME, cell-based, Canis lupus familiaris. The note with it: dog. The gist of the method:
as §2

Data set [4] is described as follows: Efflux ratio of apparent permeability across basolateral to apical side over apical to basolateral side in MDCK. Format: ADME, cell-based, Canis lupus familiaris. The note with it: dog. The gist of the method: as §2
Data set [5] in a line: Induction of cell proliferation of human CD8-positive T cells at 50 uM measured after 96 hrs in presence of alprazolam by flow cytometry analysis relative to control. It is filed as functional. A digest of the protocol:
as §1
Background: Flow cytometry measures light scatter and fluorescence of single cells or particles in a stream.

Another data set deals with CD8-positive T cell. The experiment in a line: Induction of cell proliferation of mouse CD8-positive T cells at 50 uM measured after 48 hrs in presence of alprazolam by flow cytometry analysis relative to control. It is filed as functional, cell-based. A digest of the protocol:
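Splenocytes from female BALB/c mice were CFSE-stained (5 μM) and stimulated with soluble anti-CD3 145.2C11 (33 ng/mL) plus alprazolam 100 μM, with test compound at 50 μM, for 48 h. CD4+/CD8+ proliferation was measured by CFSE dilution on flow cytometry, at least six independent experiments.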

The test system of data set [6] is CD4-positive T cell (mouse). The data set is described as follows: Induction of cell proliferation of mouse CD4+ve Th cells at 50 uM measured after 48 hrs in presence of alprazolam by flow cytometry analysis relative to control.
Data set [7] addresses T1, GABA A receptor alpha-3/beta-2/gamma-2 (Homo sapiens, UniProt P18507+P34903+P47870).
T1 sequence (P47870 whole entry): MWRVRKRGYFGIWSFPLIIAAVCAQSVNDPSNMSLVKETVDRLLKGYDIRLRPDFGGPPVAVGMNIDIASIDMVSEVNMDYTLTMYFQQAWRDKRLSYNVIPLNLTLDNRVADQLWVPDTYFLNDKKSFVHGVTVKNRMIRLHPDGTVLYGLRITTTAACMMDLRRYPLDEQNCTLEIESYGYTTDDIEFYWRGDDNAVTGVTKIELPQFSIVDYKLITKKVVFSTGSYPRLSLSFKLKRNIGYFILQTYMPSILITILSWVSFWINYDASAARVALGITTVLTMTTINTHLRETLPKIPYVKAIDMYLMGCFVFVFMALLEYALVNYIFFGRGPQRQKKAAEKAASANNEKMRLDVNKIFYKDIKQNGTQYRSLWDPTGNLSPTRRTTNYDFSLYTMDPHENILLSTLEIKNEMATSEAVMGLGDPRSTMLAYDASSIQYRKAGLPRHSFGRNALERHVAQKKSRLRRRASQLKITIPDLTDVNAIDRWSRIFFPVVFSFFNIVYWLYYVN
T1 sequence (P18507 whole entry): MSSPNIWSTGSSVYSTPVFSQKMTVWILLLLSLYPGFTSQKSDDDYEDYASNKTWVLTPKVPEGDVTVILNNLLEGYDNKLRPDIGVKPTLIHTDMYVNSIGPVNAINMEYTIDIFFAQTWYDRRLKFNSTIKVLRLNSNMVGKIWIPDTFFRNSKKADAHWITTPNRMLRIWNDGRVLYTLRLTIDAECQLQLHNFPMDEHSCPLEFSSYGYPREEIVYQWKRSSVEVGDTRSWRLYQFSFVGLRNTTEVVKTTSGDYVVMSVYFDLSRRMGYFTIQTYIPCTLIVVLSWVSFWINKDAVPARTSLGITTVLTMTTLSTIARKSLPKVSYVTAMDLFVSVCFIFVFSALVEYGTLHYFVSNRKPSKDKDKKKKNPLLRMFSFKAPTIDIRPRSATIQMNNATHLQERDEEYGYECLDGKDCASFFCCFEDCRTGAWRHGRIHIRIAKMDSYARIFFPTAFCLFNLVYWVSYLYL
T1 sequence (P34903 whole entry): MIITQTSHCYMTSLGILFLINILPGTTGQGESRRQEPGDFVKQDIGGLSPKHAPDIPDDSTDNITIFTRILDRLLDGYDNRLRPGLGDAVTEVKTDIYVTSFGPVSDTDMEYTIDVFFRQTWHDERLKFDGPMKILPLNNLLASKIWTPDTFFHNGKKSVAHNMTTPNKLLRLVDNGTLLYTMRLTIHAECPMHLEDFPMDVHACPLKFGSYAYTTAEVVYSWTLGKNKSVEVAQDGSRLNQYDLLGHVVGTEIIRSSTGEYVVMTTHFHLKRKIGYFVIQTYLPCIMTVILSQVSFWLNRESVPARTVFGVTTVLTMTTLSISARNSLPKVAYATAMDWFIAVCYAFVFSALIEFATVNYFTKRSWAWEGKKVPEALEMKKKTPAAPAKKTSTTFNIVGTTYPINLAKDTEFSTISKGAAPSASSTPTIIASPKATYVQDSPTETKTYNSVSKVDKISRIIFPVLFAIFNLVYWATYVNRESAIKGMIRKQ
The experiment in a line: Antagonist activity at human alpha3beta2gamma2 GABAA receptor expressed in HEKcells by FMP assay. It is filed as cell-based, HEK. A digest of the protocol: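 Human αβγ2 receptors in HEK293 cells: α1β2γ2 stably expressed, other αβγ2 subtypes transiently transfected into HEK293 Flp-In background cells (α:β:γ 1:1:2). FLIPR membrane potential assay with ΔRFU baseline to peak/plateau and GABA EC80 as agonist. IC50 from a four-parameter fit, at least three independent experiments.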

For a further data set, the species on record is Homo sapiens. The data set is described as follows: Binding affinity to GABA receptor (unknown origin) assessed as equilibrium binding constant by schild plot analysis. To be noted: filed as antagonist.

In the case of `Cc1cccc(C(=O)N2CCC3(CCNCC3)CC2)c1`, the Activity (in the data set with CD4+ve Th; in [5]) was 20% each time. The molecule also showed a negative-log IC50 (pIC50) in data set [1] of 7.152. In addition, the Papp A→B in [2] came to 1.3 ×10⁻⁶ cm/s. Further, in [3], the Papp B→A was 15 ×10⁻⁶ cm/s. Besides, in [4], the efflux ratio was 11.5. Further, the result (in the data set on CD8-positive T cell; in data set [6]) was Active.
Consider `CC(=O)Nc1cccc(C(=O)N2CCC3(CCNCC3)CC2)c1`, for which the figures for the IC50 in data set [7] and in data set [7] (read-out: pIC50 (converted)) were 290 nM and 288 nM, respectively.
As to `O=C(Nc1cccc(C(=O)N2CCC3(CCNCC3)CC2)c1)c1cccs1`, the IC50 in data set [7] was 79 nM; in data set [7] (read-out: pIC50 (converted)), 79.4 nM. In addition, the Kb in the data set filed under Homo sapiens was 6.9 nM.

For orientation: pIC50 means the IC50 on a negative log10 scale, so that one unit is a factor of ten. A higher pIC50 goes with a low IC50. What is called Papp A→B is the apparent permeability from the apical to the basolateral side of a cell layer. Broadly, the Papp B→A is the apparent permeability from the basolateral to the apical side of a cell layer. As usually defined, the efflux ratio is the permeability from basolateral to apical divided by that in the opposite direction, in the common usage. Usually Kb stands for the affinity of an antagonist, worked out from how it opposes an agonist.

The values are drawn from ChEMBL document CHEMBL5096209, “Structure-Activity Studies of 3,9-Diazaspiro[5.5]undecane-Based γ-Aminobutyric Acid Type A Receptor Antagonists with Immunomodulatory Effect” (J Med Chem, 2021).
